Laboratory results from ChEMBL document CHEMBL1124977, “Synthesis of acyclic and dehydroaspartic acid analogues of Ac-Asp-Glu-OH and their inhibition of rat brain N-acetylated alpha-linked acidic dipeptidase (NAALA dipeptidase)” (J Med Chem, 1990).
Residues, ends and D or L forms follow the SMILES beside them.

Columns and labels:
[1] = target: T1, Glutamate carboxypeptidase 2 (Rattus norvegicus, UniProt P70627); test: Tested for Ac-Asp-[3,4-3H]-Glu-OH hydrolysis inhibitory activity against rat forebrain N-Acetylated alpha-linked Dipeptidase (NAALA Dipeptidase)
T1 sequence (P70627 whole entry): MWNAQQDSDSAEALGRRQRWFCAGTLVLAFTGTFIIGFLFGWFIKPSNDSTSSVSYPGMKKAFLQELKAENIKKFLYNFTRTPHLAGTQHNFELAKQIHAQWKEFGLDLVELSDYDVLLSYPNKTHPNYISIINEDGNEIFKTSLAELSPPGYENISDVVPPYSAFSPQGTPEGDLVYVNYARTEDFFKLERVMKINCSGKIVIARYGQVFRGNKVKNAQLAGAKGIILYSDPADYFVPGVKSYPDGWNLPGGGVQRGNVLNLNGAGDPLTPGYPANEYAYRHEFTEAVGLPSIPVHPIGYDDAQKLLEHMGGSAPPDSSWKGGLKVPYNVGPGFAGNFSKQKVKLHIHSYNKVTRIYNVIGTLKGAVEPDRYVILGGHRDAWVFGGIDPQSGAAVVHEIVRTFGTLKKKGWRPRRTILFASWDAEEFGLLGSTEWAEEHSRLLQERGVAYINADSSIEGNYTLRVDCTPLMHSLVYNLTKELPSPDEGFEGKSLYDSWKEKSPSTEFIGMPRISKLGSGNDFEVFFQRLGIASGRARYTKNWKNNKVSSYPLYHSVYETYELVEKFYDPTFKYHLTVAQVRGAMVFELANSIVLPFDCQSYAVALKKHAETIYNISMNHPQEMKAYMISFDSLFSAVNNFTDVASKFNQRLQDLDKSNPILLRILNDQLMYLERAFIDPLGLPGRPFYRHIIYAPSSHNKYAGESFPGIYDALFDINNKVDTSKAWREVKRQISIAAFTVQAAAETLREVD
Method in brief: (§1)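 Ki used the same rat forebrain membrane assay (Hepes pH 7.4, NaCl, CoCl₂, radiometric ³H-Glu read-out). Substrate was 0.25, 0.5, 1.0, 2.0 and 5.0 μM. Inhibitor was tested at 0, IC50, and 2- and 4-fold above and below IC50. Lineweaver–Burk slopes were replotted against [inhibitor]. Ki equals the slope at 0 μM inhibitor divided by the replot slope. Ki was determined only when IC50 <100 μM.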

[2] = target: T1, Glutamate carboxypeptidase 2; test: Concentration required for 50%inhibition of Ac-Asp-[3,4-3H]-Glu-OH hydrolysis against rat forebrain N-Acetylated alpha-linked Dipeptidase (NAALA Dipeptidase)
Method in brief: (§2)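 Enzyme source: "buffy coat" synaptic membranes from Sprague-Dawley rat (45–90 days) forebrain, washed in 0.1 M Hepes pH 7.4 and stored frozen. Inhibitor was tested at about 2- and 4-fold above and below the estimated IC50. Mean of three experiments ± SEM.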

[3] = target: T1, Glutamate carboxypeptidase 2; test: Tested for Ac-Asp-[3,4-3H]-Glu-OH hydrolysis inhibitory activity against rat forebrain N-acetylated-alpha-linked acidic dipeptidase; method in brief: as §1
[4] = target: T1, Glutamate carboxypeptidase 2; test: Concentration required for 50%inhibition of Ac-Asp-[3,4-3H]-Glu-OH hydrolysis against rat forebrain N-acetylated-alpha-linked acidic dipeptidase; method in brief: as §2

Ki [1]	IC50 [2]	Ki [3]	IC50 [4]	Structure (SMILES)
3.5 µM	9 µM	–	–	CC(=O)N[C@@H](CCC(=O)O)C(=O)N[C@@H](CCC(=O)O)C(=O)O (Ac-Glu-Glu-OH)
–	–	41 µM	83 µM	O=C(O)/C=C\C(=O)N[C@@H](CCC(=O)O)C(=O)O
–	15 µM	8.5 µM	–	CC(=O)N[C@H](CC(=O)O)C(=O)N[C@@H](CCC(=O)O)C(=O)O
–	–	–	200 µM	CC(=O)N[C@@H](CC(=O)O)C(=O)N[C@@H](CCC(=O)O)CC(=O)O
–	–	3.2 µM	8 µM	CC(=O)N[C@@H](CC(=O)O)CC(=O)N[C@@H](CCC(=O)O)C(=O)O
–	–	–	193 µM	CC(=O)N[C@@H](CCC(=O)O)C(=O)N[C@@H](CC(=O)O)C(=O)O (Ac-Glu-Asp-OH)
–	–	–	250 µM	CC(=O)N[C@@H](CC(=O)O)C(=O)N[C@@H](CC(=O)O)C(=O)O (Ac-Asp-Asp-OH)
–	–	0.9 µM	2.5 µM	O=C(O)CCC(=O)N[C@@H](CCC(=O)O)C(=O)O
–	–	0.4 µM	0.8 µM	O=C(O)/C=C/C(=O)N[C@@H](CCC(=O)O)C(=O)O
